Key:
Details in all cases: stereoisomer not certain
[1] = target: T1, OR8D1 (Homo sapiens) (UniProt Q8WZ84)
T1 sequence (whole entry): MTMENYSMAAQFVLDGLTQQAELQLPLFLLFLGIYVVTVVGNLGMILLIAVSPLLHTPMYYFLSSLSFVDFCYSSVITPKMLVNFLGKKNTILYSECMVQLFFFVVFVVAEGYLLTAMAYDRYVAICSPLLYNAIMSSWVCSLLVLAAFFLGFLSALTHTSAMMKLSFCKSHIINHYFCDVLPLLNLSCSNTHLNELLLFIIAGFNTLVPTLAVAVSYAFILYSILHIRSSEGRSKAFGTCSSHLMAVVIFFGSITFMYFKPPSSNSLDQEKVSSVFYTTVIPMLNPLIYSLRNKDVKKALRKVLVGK
Method in brief: (§1)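 Transient luciferase assays in mammalian cell lines were common, though methods varied by source. The values come from published papers and their supplementary material, with extra details from the original authors when needed. Responsive refers to a measured signal the original authors judged statistically different from baseline, and non-responsive (inactive) to the remainder.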

[2] = target: OR8B12 (Homo sapiens) (UniProt Q8NGG6)
Method in brief: as §1

[3] = target: OR8B2 (Homo sapiens) (UniProt Q96RD0)
Method in brief: as §1

[4] = system: OR8B2 L164F
Method in brief: as §1

[5] = system: OR8B2 S273F
Method in brief: as §1

[6] = target: OR8B3 (Homo sapiens) (UniProt Q8NGG8)
Method in brief: as §1

[7] = system: OR8B3 H20R Q24R M114I
Method in brief: as §1

[8] = system: OR8B3 H20R Q24R Y113H
Method in brief: as §1

[9] = system: OR8B3 H20R Q24R
Method in brief: as §1

[10] = target: OR8B4 (Homo sapiens) (UniProt Q96RC9)
Method in brief: as §1

[11] = system: OR8B4
Method in brief: as §1

[12] = target: OR8B8 (Homo sapiens) (UniProt Q15620)
Method in brief: as §1

[13] = system: OR8B8 L101P
Method in brief: as §1

[14] = system: OR8D1 C127G L194P
Method in brief: as §1

[15] = system: OR8D1 L194P
Method in brief: as §1

[16] = target: OR8D2 (Homo sapiens) (UniProt Q9GZM6)
Method in brief: as §1

[17] = target: OR8D4 (Homo sapiens) (UniProt Q8NGM9)
Method in brief: as §1

[18] = system: OR8D4 C120Y R133K
Method in brief: as §1

[19] = target: OR8G1 (Homo sapiens) (UniProt Q15617)
Method in brief: as §1

[20] = target: OR8G5 (Homo sapiens) (UniProt Q8NG78)
Method in brief: as §1

Measured: odorant receptor agonist call;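 further: active if original authors judged signal statistically different from baseline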

OR8B4 (Homo sapiens), sequence (Q96RC9 whole entry): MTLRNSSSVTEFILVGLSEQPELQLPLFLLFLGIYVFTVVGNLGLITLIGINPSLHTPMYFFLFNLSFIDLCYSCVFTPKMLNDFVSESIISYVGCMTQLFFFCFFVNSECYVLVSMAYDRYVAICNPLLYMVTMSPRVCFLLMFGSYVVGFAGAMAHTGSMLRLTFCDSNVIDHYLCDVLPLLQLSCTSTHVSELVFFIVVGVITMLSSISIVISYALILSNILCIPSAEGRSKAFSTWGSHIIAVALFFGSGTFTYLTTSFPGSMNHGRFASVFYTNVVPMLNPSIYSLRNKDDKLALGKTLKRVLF
OR8G5 (Homo sapiens), sequence (Q8NG78 whole entry): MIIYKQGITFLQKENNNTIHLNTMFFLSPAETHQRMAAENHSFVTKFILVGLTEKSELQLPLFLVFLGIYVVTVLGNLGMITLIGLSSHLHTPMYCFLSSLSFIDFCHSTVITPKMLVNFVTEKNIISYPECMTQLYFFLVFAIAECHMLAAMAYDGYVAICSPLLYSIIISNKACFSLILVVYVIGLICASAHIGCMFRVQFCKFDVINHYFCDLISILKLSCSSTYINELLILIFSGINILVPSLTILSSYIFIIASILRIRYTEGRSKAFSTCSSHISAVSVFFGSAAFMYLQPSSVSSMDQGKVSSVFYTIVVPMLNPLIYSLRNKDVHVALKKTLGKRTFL
OR8D4 (Homo sapiens), sequence (Q8NGM9 whole entry): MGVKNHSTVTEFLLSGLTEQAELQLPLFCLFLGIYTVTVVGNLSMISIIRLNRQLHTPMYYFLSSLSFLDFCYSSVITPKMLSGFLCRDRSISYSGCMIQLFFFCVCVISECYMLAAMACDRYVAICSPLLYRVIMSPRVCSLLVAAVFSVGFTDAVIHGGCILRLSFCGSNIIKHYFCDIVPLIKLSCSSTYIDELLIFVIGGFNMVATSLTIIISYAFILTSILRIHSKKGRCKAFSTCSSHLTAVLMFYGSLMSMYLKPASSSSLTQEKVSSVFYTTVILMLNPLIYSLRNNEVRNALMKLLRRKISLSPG
OR8B2 (Homo sapiens), sequence (Q96RD0 whole entry): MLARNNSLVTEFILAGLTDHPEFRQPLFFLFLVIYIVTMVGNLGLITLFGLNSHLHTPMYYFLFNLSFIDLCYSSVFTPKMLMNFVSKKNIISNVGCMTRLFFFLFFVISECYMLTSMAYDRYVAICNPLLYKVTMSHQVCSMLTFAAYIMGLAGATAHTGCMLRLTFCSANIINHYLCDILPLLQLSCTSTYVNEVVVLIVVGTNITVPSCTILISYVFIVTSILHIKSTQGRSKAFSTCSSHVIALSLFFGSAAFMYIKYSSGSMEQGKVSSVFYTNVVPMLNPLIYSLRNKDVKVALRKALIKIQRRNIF
OR8G1 (Homo sapiens), sequence (Q15617 whole entry): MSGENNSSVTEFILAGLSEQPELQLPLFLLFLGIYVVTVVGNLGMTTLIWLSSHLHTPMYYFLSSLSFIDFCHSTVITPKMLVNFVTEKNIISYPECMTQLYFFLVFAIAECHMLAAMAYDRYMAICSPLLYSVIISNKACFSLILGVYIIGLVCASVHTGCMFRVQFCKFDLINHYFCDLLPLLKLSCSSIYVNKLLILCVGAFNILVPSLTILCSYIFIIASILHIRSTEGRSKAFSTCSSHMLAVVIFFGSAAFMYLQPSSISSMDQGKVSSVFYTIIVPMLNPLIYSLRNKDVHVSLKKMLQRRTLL
OR8D2 (Homo sapiens), sequence (Q9GZM6 whole entry): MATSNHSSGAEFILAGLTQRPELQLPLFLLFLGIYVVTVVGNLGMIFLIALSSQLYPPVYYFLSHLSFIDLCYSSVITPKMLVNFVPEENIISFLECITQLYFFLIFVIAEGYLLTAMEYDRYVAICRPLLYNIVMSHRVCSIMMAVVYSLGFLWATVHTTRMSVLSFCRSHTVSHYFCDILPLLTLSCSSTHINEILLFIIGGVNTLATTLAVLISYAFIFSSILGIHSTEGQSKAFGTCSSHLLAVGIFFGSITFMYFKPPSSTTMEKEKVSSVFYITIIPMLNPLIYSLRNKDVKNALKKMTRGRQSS
OR8B3 (Homo sapiens), sequence (Q8NGG8 whole entry): as the sequence (Q96RD0 whole entry) above, with R24Q, I34V, T47I, N94Y, R100Q, T205I, T208M counted along it
OR8B12 (Homo sapiens), sequence (Q8NGG6 whole entry): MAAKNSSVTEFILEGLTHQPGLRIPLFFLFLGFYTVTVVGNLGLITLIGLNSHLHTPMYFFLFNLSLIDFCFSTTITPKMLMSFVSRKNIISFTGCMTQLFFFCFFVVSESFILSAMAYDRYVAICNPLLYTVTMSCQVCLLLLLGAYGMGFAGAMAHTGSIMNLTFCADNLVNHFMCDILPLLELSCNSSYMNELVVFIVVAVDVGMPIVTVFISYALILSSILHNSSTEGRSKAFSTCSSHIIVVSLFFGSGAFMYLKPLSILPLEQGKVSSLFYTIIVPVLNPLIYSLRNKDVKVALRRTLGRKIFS
OR8B8 (Homo sapiens), sequence (Q15620 whole entry): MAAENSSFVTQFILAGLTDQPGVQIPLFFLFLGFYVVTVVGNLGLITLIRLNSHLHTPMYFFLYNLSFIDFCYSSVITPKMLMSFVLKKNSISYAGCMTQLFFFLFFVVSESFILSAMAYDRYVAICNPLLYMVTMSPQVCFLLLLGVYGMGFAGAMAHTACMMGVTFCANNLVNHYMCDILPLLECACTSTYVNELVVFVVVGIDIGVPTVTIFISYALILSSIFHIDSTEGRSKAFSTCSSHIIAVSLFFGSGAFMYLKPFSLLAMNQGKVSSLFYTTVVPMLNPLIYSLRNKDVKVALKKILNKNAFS
OR8D1 L194P, sequence (as listed by the source, stated change not applied): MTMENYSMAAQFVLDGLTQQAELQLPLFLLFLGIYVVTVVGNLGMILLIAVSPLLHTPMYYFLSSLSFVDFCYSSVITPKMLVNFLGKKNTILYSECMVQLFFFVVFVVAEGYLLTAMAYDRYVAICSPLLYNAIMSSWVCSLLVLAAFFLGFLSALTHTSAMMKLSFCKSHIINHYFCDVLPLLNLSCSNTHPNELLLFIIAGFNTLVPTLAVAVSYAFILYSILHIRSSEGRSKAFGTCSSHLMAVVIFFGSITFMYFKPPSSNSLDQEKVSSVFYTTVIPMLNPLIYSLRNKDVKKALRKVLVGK
OR8B8 L101P, sequence (as listed by the source, stated change not applied): as the sequence (Q15620 whole entry) above, with L101P counted along it
OR8B4, sequence (as listed by the source): as the sequence (Q96RC9 whole entry) above, with E22G counted along it
OR8B2 S273F, sequence (as listed by the source, stated change not applied): as the sequence (Q96RD0 whole entry) above, with S273F counted along it
OR8B2 L164F, sequence (as listed by the source, stated change not applied): as the sequence (Q96RD0 whole entry) above, with L164F counted along it

CSSC
inactive: [1]

O=Cc1ccc2c(c1)OCO2
inactive: [1]

C=CCOC(=O)Cc1ccccc1
inactive: [2] | [3] | [4] | [5] | [6] | [7] | [8] | [9] | [10] | [11] | [12] | [13] | [1] | [14] | [15] | [16] | [17] | [18] | [19] | [20]

CCOC(=O)Cc1ccccc1
inactive: [1]

NCC(=O)c1ccccc1
inactive: [1]

Cc1ccccc1O
inactive: [1]

SCc1ccco1
inactive: [1]

Cc1c([N+](=O)[O-])c(C)c([N+](=O)[O-])c(C(C)(C)C)c1[N+](=O)[O-]
inactive: [2] | [3] | [6] | [10] | [12] | [1] | [16] | [17] | [19] | [20]

C=CCSSCC=C
inactive: [1]

Cc1ccc(O)c(C)c1
inactive: [1]

COc1ccc(C=O)cc1
inactive: [1]

C=CCc1ccc(OC)cc1
inactive: [1]
